Our source for the Activity and IC50 values is ChEMBL document CHEMBL4732269, “Design, Synthesis, and Biological Evaluation of Imidazopyridines as PD-1/PD-L1 Antagonists” (ACS Med Chem Lett, 2021).

Activity calls are given as the source filed them. No cut-off for these calls is given here.

Common to all, as to type: protein-complex assay
Test [1] has as its target T1, Programmed cell death protein 1/Programmed cell death 1 ligand 1 (Homo sapiens, UniProt Q15116+Q9NZQ7). The test can be described thus: Antagonist activity at PD1/PD-L1 (unknown origin) assessed as disruption of PD-1/PD-L1 complex by measuring PD-L1 dimerization at 50 uM measured after 2 hrs by HTRF assay.
Test [2] deals with T2, Programmed cell death protein 1/Programmed cell death 1 ligand 1 (Homo sapiens, UniProt Q9NZQ7). As to the kind of experiment: Antagonist activity at PD1/PD-L1 (unknown origin) assessed as disruption of PD-1/PD-L1 complex by measuring PD-L1 dimerization measured after 2 hrs by HTRF assay. Summed up:
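PD-1/PD-L1 binding measured by HTRF with a commercial kit following the kit protocol, at 20 μL final volume. Each compound was run as its own dilution series, and plates were incubated 2 h at RT before the TR-FRET read. Signals were background-subtracted on the negative control and normalized to the positive control. Averaged data were fitted with a normalized Hill equation to give the IC50.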

In test [3] the target is T1, Programmed cell death protein 1/Programmed cell death 1 ligand 1. As to the kind of experiment: Antagonist activity at PD1/PD-L1 (unknown origin) assessed as disruption of PD-1/PD-L1 complex by measuring PD-L1 dimerization by 1H-NMR analysis. The following applies: filed as antagonist. Summed up:
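PD-L1 was expressed in E. coli BL21 (DE3) as inclusion bodies, then refolded by drop-wise dilution into 0.1 M Tris pH 8.0, 1 M L-Arg HCl, 2 mM EDTA, and 0.25 mM each of oxidized and reduced glutathione. It was dialyzed against 10 mM Tris pH 8.0 with 20 mM NaCl. Final size-exclusion chromatography was run in PBS pH 7.4 for NMR.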

Test [4] shares this target. As to the kind of experiment: Antagonist activity at human PD1/PD-L1.
Test [5] deals with T2, Programmed cell death protein 1/Programmed cell death 1 ligand 1. As to the kind of experiment: Antagonist activity at human PD1/PD-L1 preincubated with PD-L1 for 1 hr followed by incubation with PD1 for 1 hr by ELISA.
The target in test [6] is T1, Programmed cell death protein 1/Programmed cell death 1 ligand 1. The test can be described thus: Antagonist activity at PD1/PD-L1 (unknown origin).

T2 sequence (Q15116 whole entry): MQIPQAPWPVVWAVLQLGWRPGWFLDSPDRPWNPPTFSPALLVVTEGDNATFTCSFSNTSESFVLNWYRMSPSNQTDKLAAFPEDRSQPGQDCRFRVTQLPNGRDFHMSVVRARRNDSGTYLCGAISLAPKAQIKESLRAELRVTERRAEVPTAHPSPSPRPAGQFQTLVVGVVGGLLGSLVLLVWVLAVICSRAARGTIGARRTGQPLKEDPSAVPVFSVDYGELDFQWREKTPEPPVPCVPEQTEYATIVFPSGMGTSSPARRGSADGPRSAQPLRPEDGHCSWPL
T2 sequence (Q9NZQ7 whole entry): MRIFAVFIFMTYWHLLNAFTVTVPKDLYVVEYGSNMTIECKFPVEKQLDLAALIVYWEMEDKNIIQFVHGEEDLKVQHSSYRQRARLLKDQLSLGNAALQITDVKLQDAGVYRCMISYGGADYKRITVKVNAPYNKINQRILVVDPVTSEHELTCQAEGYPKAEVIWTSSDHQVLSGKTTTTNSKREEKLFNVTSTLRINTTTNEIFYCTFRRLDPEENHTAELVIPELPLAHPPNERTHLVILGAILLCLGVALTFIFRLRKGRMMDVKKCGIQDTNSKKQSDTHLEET
T1 sequence (Q15116 whole entry): as the sequence (Q15116 whole entry) above
T1 sequence (Q9NZQ7 whole entry): as the sequence (Q9NZQ7 whole entry) above

For `Cc1c(COc2ccc3nc(CN)c(NC(C)c4ccccc4)n3c2)cccc1-c1ccccc1` (stereo not drawn), the outcome in test [1] (filed as antagonist) and in test [3] was Active. In addition, the IC50 in test [2] turned out to be 9.33 µM. For `Cc1c(-c2ccccc2)cccc1-c1nc2c(s1)CNCC2`, the IC50 in test [4] is not above 0.1 µM. Consider `Cc1c(COc2ccc3nc([C@@H](N)CO)c(NCc4ccccc4)n3c2)cccc1-c1ccccc1`, for which the outcome in test [1] was inactive. Still for that read-out and setting: the same measure for `Cc1c(COc2ccc3nc([C@H](N)CO)c(NCc4ccccc4)n3c2)cccc1-c1ccccc1`: “inactive”. Regarding `Cc1c(COc2ccc3nc(CN)c(NCc4ccccc4)n3c2)cccc1-c1ccc2c(c1)OCCO2`, the outcome in test [1] (filed as antagonist) was Active. The IC50 in test [2] is 22.9 µM. Compound `N#Cc1cncc(COc2cc(O[C@H]3CCc4c(-c5ccccc5F)cccc43)c(Cl)cc2CN2CC[C@@H](O)C2)c1` had a half-inhibitory concentration (IC50) in test [5] of less than 0.1 µM.

In the case of `Cc1c(COc2ccc3nc(CN)c(NCc4cccc(C#N)c4)n3c2)cccc1-c1ccc(F)cc1`, the result in test [1] was inactive. As to `CC(O)C(NC(=O)NC(CC(N)=O)c1nc(C(N)CO)no1)C(=O)O` (stereo not drawn), in test [6], the IC50 was found to be 5000 µM.

Take `Cc1cc2nc(CN)c(NCc3ccccc3)n2cc1OCc1cccc(-c2ccc3c(c2)OCCO3)c1C`: in test [1] (filed as antagonist), the result was Active. The IC50 in test [2] turned out to be 1.83 µM.

Consider `Cc1c(COc2ccc3nc(CN)c(NCc4cccc(-c5nn[nH]n5)c4)n3c2)cccc1-c1ccc(F)cc1`, for which, in test [1], the outcome was inactive. In the case of `Cc1c(Oc2ccc3nc(CN)c(NCc4ccccc4)n3c2)cccc1-c1ccccc1`, the outcome in test [1] (filed as antagonist) and in test [3] was Active. Regarding `Cc1c(COc2ccc3nc(CN)c(NCCc4ccccc4)n3c2)cccc1-c1ccc(F)cc1`, the outcome in test [1] was inactive.

As for `Cc1c(COc2ccc3nc(CN)c(NCc4ccccc4)n3c2)cccc1-c1ccccc1`, the result in test [1] (filed as antagonist) and in test [3] was Active. For the same compound, the IC50 in test [2] was 10.2 µM. As to `Cc1c(COc2ccc3nc(CN)c(NCCc4ccccc4)n3c2)cccc1-c1ccccc1`, the result in test [1] (filed as antagonist) and in test [3] was Active. Further, the IC50 in test [2] is 16.8 µM.
